Assay results published in ChEMBL document CHEMBL1157729, “Structure-activity relationship and mechanism of action studies of manzamine analogues for the control of neuroinflammation and cerebral infections” (J Med Chem, 2010).
Converted amounts (≈) assume the structure as drawn.

Tests used:
Plasmodium falciparum [1] = assay: Antiplasmodial activity against chloroquine-sensitive Plasmodium falciparum D6 after 72 hrs by LDH assay; assay type: functional, organism-based
Plasmodium falciparum [2] = assay: Antiplasmodial activity against chloroquine-resistant Plasmodium falciparum W2 after 72 hrs by LDH assay; assay type: functional, organism-based
Cryptococcus neoformans = assay: Antifungal activity against Cryptococcus neoformans ATCC 90113; assay type: functional, organism-based
How it was run: (§1)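 Broth microdilution per modified CLSI method; samples serially diluted in 20% DMSO/saline, tested in duplicate; inocula set by OD630 of suspensions in incubation broth; growth read at 630 nm before and after incubation; amphotericin B drug control.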

[3] = test system: Mycobacterium intracellulare; assay: Antimycobacterial activity against Mycobacterium intracellular ATCC 23068; assay type: functional, organism-based
How it was run: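 Modified Franzblau method; samples serially diluted in 20% DMSO/saline, tested in duplicate; inoculum set by OD630; fluorescence read at 544ex/590em before and after incubation; ciprofloxacin drug control.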

Vero [4] = assay: Cytotoxicity against african green monkey Vero cells up to 4.6 ug/mL after 48 hrs by neutral red assay; assay type: cell-based; details: chlorocebus sabaeus
How it was run: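 Vero cells were seeded at 25,000 cells/well and incubated for 24 h, then exposed to serially diluted samples for 48 h. Viable cells were counted by Neutral Red assay, with doxorubicin as positive control. IC50 was taken from dose-response curves.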

[5] = test system: Mycobacterium tuberculosis; assay: Antimycobacterial activity against Mycobacterium tuberculosis H37Rv; assay type: functional, organism-based
Candida albicans = assay: Antifungal activity against Candida albicans ATCC 90028; assay type: functional, organism-based; how it was run: as §1
Vero [6] = assay: Cytotoxicity against african green monkey Vero cells after 48 hrs by neutral red assay; assay type: cell-based; details: chlorocebus sabaeus
How it was run: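 Vero cells seeded at 25,000/well and grown 24 h, then exposed to serially diluted samples for 48 h. Viable cells measured by neutral red assay, with doxorubicin as positive control. IC50 taken from dose-response curves.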

[7] = Antineuroinflammatory activity in LPS-stimulated rat neonatal microglia assessed as drug level causing 50% PMA-induced LDH release preincubated 15 mins prior to PMA challenge measured after 70 mins; assay type: functional
How it was run: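 Neonatal rat microglia (2 × 10^5/well) primed with E. coli LPS 0.3 ng/mL for 17 h at 35.9 °C, washed with HBSS, given compound (0.01–10 μM) or DMSO 15 min, then PMA 1 μM; LDH read spectrophotometrically after 70 min; LDH50 relative to Triton X-100 (0.1%) release; duplicates.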

[8] = Antineuroinflammatory activity in LPS-stimulated rat neonatal microglia assessed as inhibition of PMA-induced superoxide anion production preincubated 15 mins prior to PMA challenge measured after 70 mins; assay type: functional, cell-based
[9] = Antineuroinflammatory activity in LPS-stimulated rat neonatal microglia assessed as inhibition of PMA-induced TXB2 production preincubated 15 mins prior to PMA challenge measured after 70 mins; assay type: functional, cell-based
[10] = Plasmodium falciparum, D6, 72 h, read-out: IC50
[11] = Plasmodium falciparum, W2, 72 h, read-out: IC50

Row | SMILES | IC50 (Plasmodium falciparum [1]) | IC50 (Plasmodium falciparum [2]) | IC50 (Cryptococcus neoformans) [µg/mL] | IC50 [3] [µg/mL] | Activity (Vero [4]) | MIC [5] [µg/mL] | IC50 (Candida albicans) [µg/mL] | IC50 (Plasmodium falciparum [1]; [10]) [µg/mL] | IC50 (Vero [6]) [µg/mL] | IC50 (Plasmodium falciparum [2]; [11]) [µg/mL] | Activity [7] [µM] | IC50 [8] [µM] | IC50 [9] [µM]
1 | COc1cccc(/C=C2/CCN3[C@@H](CCC2=O)C[C@]24CN5CCCC/C=C\CC[C@](O)(C=C(c6nccc7c6[nH]c6c(O)cccc67)[C@@H]2CC5)[C@H]34)c1 | Not Active | Not Active | > 20 | > 20 | Non-toxic | > 64 | > 20 | – | – | – | – | – | –
2 | O=C1CC[C@H]2C[C@]34CN5CCCC/C=C\CC[C@](O)(C=C(c6nccc7c6[nH]c6c(O)cccc67)[C@@H]3CC5)[C@@H]4N2CC/C1=C/c1ccc(Br)cc1 | Not Active | Not Active | > 20 | > 20 | Non-toxic | > 64 | > 20 | – | – | – | – | – | –
3 | [O-][N+]12CCCC/C=C\CC[C@]3(O)C=C(c4nccc5c4[nH]c4ccccc45)[C@H](CC1)[C@]1(C[C@@H]4/C=C\CCCC[N@+]4([O-])[C@H]13)C2 | – | – | > 20 | 10 (≈ 17.2 µM) | Non-toxic | – | > 20 | – | – | – | – | – | –
4 | CC(=O)Oc1cccc2c1[nH]c1c(C3=C[C@@]4(O)CC/C=C\CCCCN5CC[C@@H]3[C@]3(C[C@@H]6/C=C\CCCCN6[C@H]34)C5)nccc12 [8-ACETOXYMANZAMINE A] | – | – | – | – | – | – | – | 0.029 (≈ 0.0478 µM) | 670 (≈ 1100 µM) | – | – | – | –
5 | O=[N+]([O-])c1cccc2c1[nH]c1c(C3=C[C@@]4(O)CC/C=C\CCCCN5CC[C@@H]3[C@]3(C[C@@H]6/C=C\CCCCN6[C@H]34)C5)nccc12 [8-NITROMANZAMINE A] | – | – | 4 (≈ 6.74 µM) | 0.25 (≈ 0.421 µM) | Non-toxic | – | > 20 | 0.31 (≈ 0.522 µM) | – | 0.41 (≈ 0.691 µM) | – | – | –
6 | CC(C)CCn1c2ccccc2c2ccnc(C3=C[C@@]4(O)CC/C=C\CCCCN5CC[C@@H]3[C@]3(C[C@@H]6/C=C\CCCCN6[C@H]34)C5)c21 [9-N-ISOPENTYLMANZAMINE A] | – | – | > 20 | 6.5 (≈ 10.5 µM) | Non-toxic | 128 (≈ 207 µM) | > 20 | 2.3 (≈ 3.72 µM) | – | 3.8 (≈ 6.14 µM) | >10 | 3.2 | 3.2
7 | Cn1c2ccccc2c2ccnc(C3=C[C@@]4(O)CC/C=C\CCCCN5CC[C@@H]3[C@]3(C[C@@H]6/C=C\CCCCN6[C@H]34)C5)c21 [9-N-METHYLMANZAMINE A] | – | – | > 20 | > 20 | Non-toxic | > 64 | > 20 | 1.9 (≈ 3.38 µM) | – | 1 (≈ 1.78 µM) | >10 | > 10 | > 10
8 | O[C@]12C=C(c3nccc4c3[nH]c3ccccc34)[C@@H]3CCN(CCCC/C=C\CC1)C[C@@]31C[C@@H]3CCCCCCN3[C@H]12 [32,33-DIHYDROMANZAMINE A] | – | – | 1.5 (≈ 2.72 µM) | 0.6 (≈ 1.09 µM) | – | 66 (≈ 120 µM) | 9.5 (≈ 17.2 µM) | – | – | 1.8 (≈ 3.27 µM) | – | – | –
9 | C[C@@H]1[C@H](O)[C@@H](C)/C=C/C=C/C=C/C=C/C=C/C=C/C=C/[C@H](O[C@@H]2O[C@H](C)[C@@H](O)[C@H](N)[C@@H]2O)C[C@@H]2O[C@](O)(C[C@@H](O)C[C@@H](O)[C@H](O)CC[C@@H](O)C[C@@H](O)CC(=O)O[C@H]1C)C[C@H](O)[C@H]2C(=O)O [AMPHOTERICIN B] | – | – | – | – | – | – | 0.2 (≈ 0.216 µM) | – | – | – | – | – | –
10 | C1=C(c2nccc3c2[nH]c2ccccc23)[C@@H]2CCN3CCCC/C=C\C/C=C/1[C@@H]1N4CCCC/C=C\[C@H]4C[C@@]12C3 [DEHYDROMANZAMINE A] | – | – | 4.5 (≈ 8.48 µM) | 0.4 (≈ 0.754 µM) | – | 46 (≈ 86.7 µM) | 9.5 (≈ 17.9 µM) | 0.12 (≈ 0.226 µM) | – | 2.2 (≈ 4.14 µM) | – | – | –
11 | O=CC1=C[C@@]2(O)CC/C=C\CCCCN3CC[C@@H]1[C@]1(C[C@@H]4/C=C\CCCCN4[C@H]12)C3 [IRCINAL] | – | – | – | – | – | – | – | – | – | – | 4.6 | > 10 | 0.33
12 | O=C1CCCN2[C@@H](CC1)C[C@]13CN4CCCC/C=C\CC[C@](O)(C=C(c5nccc6c5[nH]c5c(O)cccc56)C1CC4)[C@H]23 (stereo partly drawn) [MANZAMINE F] | – | – | – | – | – | – | 15 (≈ 25.8 µM) | – | – | – | – | – | –
13 | CO[C@H]1/C=C/O[C@@]2(C)Oc3c(C)c(O)c4c(O)c(c(/C=N/N5CCN(C)CC5)c(O)c4c3C2=O)NC(=O)/C(C)=C\C=C\[C@H](C)[C@H](O)[C@@H](C)[C@@H](O)[C@@H](C)[C@H](OC(C)=O)[C@@H]1C [RIFAMPIN] | – | – | – | – | – | 0.09 (≈ 0.109 µM) | – | – | – | – | – | – | –
